Laboratory results taken from ChEMBL document CHEMBL1154384, “New classes of potent and bioavailable human renin inhibitors” (Bioorg Med Chem Lett, 2009).

Columns and labels:
Renin [1] = target: T1, Renin (Homo sapiens, UniProt P00797); test: Inhibition of human rennin in buffer assessed as accumulation of angiotensin 1 using human tetradecapeptide by immunoassay
T1 sequence (P00797 whole entry): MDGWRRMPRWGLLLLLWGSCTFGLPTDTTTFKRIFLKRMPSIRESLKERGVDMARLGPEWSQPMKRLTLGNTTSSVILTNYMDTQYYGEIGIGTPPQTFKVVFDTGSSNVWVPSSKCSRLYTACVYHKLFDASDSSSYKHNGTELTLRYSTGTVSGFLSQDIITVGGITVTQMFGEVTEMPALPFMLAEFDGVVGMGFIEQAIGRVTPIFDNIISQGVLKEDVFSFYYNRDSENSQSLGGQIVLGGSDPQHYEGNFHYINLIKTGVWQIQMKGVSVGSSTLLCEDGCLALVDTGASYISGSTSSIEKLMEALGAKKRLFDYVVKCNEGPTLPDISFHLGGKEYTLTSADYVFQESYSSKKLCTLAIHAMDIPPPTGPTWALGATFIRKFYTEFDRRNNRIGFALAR

[2] = Oral bioavailability in Wistar rat at 10 mg/kg; assay type: ADME, organism-based; settings: in vivo
Renin [3] = target: T1, Renin; test: Inhibition of human rennin in human plasma assessed as accumulation of angiotensin 1 using human tetradecapeptide by immunoassay; assay type: cell-free
[4] = Dissociation constant, pKa of the compound; assay type: physicochemical
Summary of the method: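 pKa of the template's secondary amine, measured experimentally. Compounds poorly soluble in water in their neutral form were measured in solvent mixtures, so their values could only be estimated.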

Cytochrome P450 3A4 = Cytochrome P450 3A4 (Homo sapiens, UniProt P08684); test: Inhibition of CYP3A4; assay type: ADME
Sequence of Cytochrome P450 3A4 (P08684 whole entry): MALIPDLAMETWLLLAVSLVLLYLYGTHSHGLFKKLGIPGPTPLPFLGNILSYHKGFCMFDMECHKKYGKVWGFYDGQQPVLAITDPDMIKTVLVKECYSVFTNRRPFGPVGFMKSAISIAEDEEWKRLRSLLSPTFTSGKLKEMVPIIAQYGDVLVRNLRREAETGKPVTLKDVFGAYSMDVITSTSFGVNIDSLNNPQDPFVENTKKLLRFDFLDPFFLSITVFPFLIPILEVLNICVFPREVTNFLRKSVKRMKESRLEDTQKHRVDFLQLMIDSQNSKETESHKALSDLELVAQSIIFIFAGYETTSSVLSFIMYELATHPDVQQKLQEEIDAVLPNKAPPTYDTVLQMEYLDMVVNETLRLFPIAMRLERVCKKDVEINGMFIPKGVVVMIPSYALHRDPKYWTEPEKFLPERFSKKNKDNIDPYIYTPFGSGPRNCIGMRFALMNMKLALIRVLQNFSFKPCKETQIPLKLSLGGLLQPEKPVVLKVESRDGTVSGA

| Compound | IC50 (Renin [1]) | bioavailability [2] | IC50 (Renin [3]) | pKa [4] | IC50 (Cytochrome P450 3A4) |
| --- | --- | --- | --- | --- | --- |
| O=C(C1=C(c2ccc(CCCOc3cc(F)ccc3Br)cc2)CCNC1)N(Cc1ccccc1Cl)C1CC1 | – | 10% | – | – | – |
| O=C(C1=C(c2ccc(CCCOc3c(F)ccc(F)c3Cl)cc2)C[C@H]2CNC[C@H]1N2)N(Cc1cccc(Cl)c1Cl)C1CC1 | 0.4 nM | – | 36 nM | 8.2 | – |
| COc1cccc(CN(C(=O)C2=C(c3ccc(CCCOc4c(F)ccc(F)c4Cl)cc3)C[C@H]3CNC[C@H]2N3)C2CC2)c1C | 1.37 nM | – | 54 nM | 3.6 | – |
| COc1cccc(CN(C(=O)C2=C(c3ccc(CCCOc4c(F)ccc(F)c4Cl)cc3)CCNC2)C2CC2)c1C | 2 nM | 10% | 87 nM | – | – |
| COc1cccc(CN(C(=O)C2=C(c3ccc(CCCOc4c(F)ccc(F)c4Cl)cc3)C[C@H]3COC[C@H]2N3)C2CC2)c1C | 0.49 nM | – | 42 nM | 6.5 | 1000 nM |
| COc1cccc(CN(C(=O)C2=C(c3ccc(CCCOc4c(F)ccc(F)c4Cl)cc3)C[C@H]3CCC[C@H]2N3)C2CC2)c1C | 0.92 nM | – | 101 nM | – | – |
| COc1cccc(CN(C(=O)C2=C(c3ccc(CCCOc4c(F)ccc(F)c4Cl)cc3)C[C@H]3CC[C@H]2N3)C2CC2)c1C | 0.74 nM | – | 43 nM | – | – |
| COc1cccc(CN(C(=O)C2=C(c3ccc(CCCOc4c(F)ccc(F)c4Cl)cc3)C[C@H]3C[S+]([O-])C[C@H]2N3)C2CC2)c1C (some centres undefined) | 64 nM | – | – | – | – |
| O=C(C1=C(c2ccc(CCCOc3c(F)ccc(F)c3Cl)cc2)C[C@H]2CCC[C@H]1N2)N(Cc1cccc(Cl)c1Cl)C1CC1 | 1.1 nM | – | 113 nM | – | – |
| Cc1cc(Cl)c(OCCOc2ccc(C3=C(C(=O)N(Cc4cccc(Cl)c4Cl)C4CC4)CNCC3)cc2)c(Cl)c1 | – | 10% | – | – | – |
| O=C(C1=C(c2ccc(CCCOc3c(F)ccc(F)c3Cl)cc2)C[C@H]2CS(=O)(=O)C[C@H]1N2)N(Cc1cccc(Cl)c1Cl)C1CC1 | 6.4 nM | – | – | – | – |
| O=C(C1=C(c2ccc(CCCOc3c(F)ccc(F)c3Cl)cc2)C[C@H]2CC[C@H]1N2)N(Cc1cccc(Cl)c1Cl)C1CC1 | 0.55 nM | – | 47 nM | – | 1900 nM |

Second part, led by results:

| IC50 (Renin [1]) | bioavailability [2] | IC50 (Renin [3]) | Compound | pKa [4] | IC50 (Cytochrome P450 3A4) |
| --- | --- | --- | --- | --- | --- |
| 330 nM | 10% | – | COc1cccc(CN(C(=O)C2=C(c3ccc(CCCOc4c(F)ccc(F)c4Cl)cc3)C(F)(F)CNC2)C2CC2)c1C | – | – |
| 1.2 nM | 10% | 53 nM | O=C(C1=C(c2ccc(CCCOc3c(F)ccc(F)c3Cl)cc2)CCNC1)N(Cc1cccc(Cl)c1Cl)C1CC1 | – | 1300 nM |
| 210 nM | 10% | 7400 nM | COc1cccc(CN(C(=O)C2=C(c3ccc(CCCOc4c(F)ccc(F)c4Cl)cc3)C3(CC3)CNC2)C2CC2)c1C | – | – |
| 34 nM | 10% | 4000 nM | O=C(C1=C(c2ccc(CCCOc3c(F)ccc(F)c3Cl)cc2)C2(CC2)CNC1)N(Cc1cccc(Cl)c1Cl)C1CC1 | – | – |
| 31 nM | 10% | 2000 nM | CC1(C)CNCC(C(=O)N(Cc2cccc(Cl)c2Cl)C2CC2)=C1c1ccc(CCCOc2c(F)ccc(F)c2Cl)cc1 | – | – |
| 170 nM | 10% | 7400 nM | COc1cccc(CN(C(=O)C2=C(c3ccc(CCCOc4c(F)ccc(F)c4Cl)cc3)C(C)(C)CNC2)C2CC2)c1C | – | – |
| 0.68 nM | – | 55 nM | O=C(C1=C(c2ccc(CCCOc3c(F)ccc(F)c3Cl)cc2)C[C@H]2COC[C@H]1N2)N(Cc1cccc(Cl)c1Cl)C1CC1 | 6.5 | – |
| 800 nM | 10% | – | O=C(C1=C(c2ccc(CCCOc3c(F)ccc(F)c3Cl)cc2)C(F)(F)CNC1)N(Cc1cccc(Cl)c1Cl)C1CC1 | – | – |
